Drawing on ChEMBL document CHEMBL1123257, “Synthesis of sulfur analogues of alkyl lysophospholipid and neoplastic cell growth inhibitory properties” (1986), this text covers Control for one compound.

Molecules are shown by their SMILES.

Holding throughout (assay type): functional
Test [1] deals with BG-3. Briefly: Compound was evaluated for its effect on colony growth of human ovarian adenocarcinoma cell line BG-3 at 0.3 ug/mL. The procedure, abridged: (§1)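 Single-cell suspensions of BG-1 or BG-3 human ovarian carcinoma cells (derived from primary explants, now kept in continuous culture) were plated in soft agarose clonogenic culture. Cells were exposed continuously to phospholipid analogue over a three-log concentration range, with untreated cultures as controls. After 7 days at 37 °C/7.5% CO2, colonies were scored by inverted microscopy and automated image analysis.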

The test system of test [2] is BG-3. Briefly: Compound was evaluated for its effect on colony growth of human ovarian adenocarcinoma cell line BG-3 at 3.0 ug/mL. The procedure, abridged:
as §1

Test [3] has as its system BG-1 cell line. Briefly: Compound was evaluated for its effect on colony growth of human ovarian adenocarcinoma cell line BG-1 at 0.3 ug/mL. The procedure, abridged: as §1
Test [4] has as its system BG-3. Briefly: Compound was evaluated for its effect on colony growth of human ovarian adenocarcinoma cell line BG-3 at 30.0 ug/mL. The procedure, abridged:
as §1

Test [5] has as its system BG-1 cell line. Briefly: Compound was evaluated for its effect on colony growth of human ovarian adenocarcinoma cell line BG-1 at 30.0 ug/mL. The procedure, abridged: as §1
The subject of test [6] is BG-3. Briefly: Compound was evaluated for its effect on colony growth of human ovarian adenocarcinoma cell line BG-3 at 0.1 ug/mL. The procedure, abridged:
as §1

Test [7] has as its system BG-3. Briefly: Compound was evaluated for its effect on colony growth of human ovarian adenocarcinoma cell line BG-3 at 10.0 ug/mL. The essentials: as §1
The subject of test [8] is BG-1 cell line. Briefly: Compound was evaluated for its effect on colony growth of human ovarian adenocarcinoma cell line BG-1 at 10.0 ug/mL. The procedure, abridged:
as §1

Test [9] relates to BG-1 cell line. Briefly: Compound was evaluated for its effect on colony growth of human ovarian adenocarcinoma cell line BG-1 at 3.0 ug/mL. The essentials:
as §1

Test [10] relates to BG-3. Briefly: Compound was evaluated for its effect on colony growth of human ovarian adenocarcinoma cell line BG-3 at 1.0 ug/mL. The procedure, abridged:
as §1

Test [11] has as its system BG-1 cell line. Briefly: Compound was evaluated for its effect on colony growth of human ovarian adenocarcinoma cell line BG-1 at 0.1 ug/mL. The essentials: as §1
In test [12] the test system is BG-3. Briefly: Compound was evaluated for its effect on colony growth of human ovarian adenocarcinoma cell line BG-3 at 0.03 ug/mL. The essentials:
as §1

Test [13] has as its system BG-1 cell line. Briefly: Compound was evaluated for its effect on colony growth of human ovarian adenocarcinoma cell line BG-1 at 0.03 ug/mL. The procedure, abridged: as §1
Test [14] deals with BG-1 cell line. Briefly: Compound was evaluated for its effect on colony growth of human ovarian adenocarcinoma cell line BG-1 at 1.0 ug/mL. The essentials:
as §1

Test [15] concerns BG-1 cell line. Briefly: Compound was evaluated for its effect on colony growth of human ovarian adenocarcinoma cell line BG-1 at 0.0 ug/mL. The essentials:
as §1

Test [16] has as its system BG-3. Briefly: Compound was evaluated for its effect on colony growth of human ovarian adenocarcinoma cell line BG-3 at 0.0 ug/mL,. The procedure, abridged:
as §1

On to `CCCCCCCCCCCCCCCCSCC(COP(=O)([O-])OCC[N+](C)(C)C)OCC` (stereo unspecified), for which the Control with BG-3 [1] stood at 56%; in the test with BG-3 [2], 2%; in the test on BG-1 cell line [3], 53%; in the test on BG-3 [4], 2%; with BG-1 cell line [5] it was 2%; with BG-3 [6] it was 54%. For the same compound, the Control is 3% in the test with BG-3 [7]; 2% in the test on BG-1 cell line [8]; 2% with BG-1 cell line [9]; 17% with BG-3 [10]; 64% in the test on BG-1 cell line [11]; 56% in the test with BG-3 [12]. For the same compound, the Control with BG-1 cell line [13] was 65%; with BG-1 cell line [14], 8%; in the test with BG-1 cell line [15], 100%; in the test on BG-3 [16], 100%.
